# In the library only some 2.6% were active in any assay of this set; here they are far more common.
# rCAG RNA binder: binds r(CAG) RNA repeats | r(CAG) RNA repeat, TO-PRO-1 dye displacement fluorescence | 1.3% of 370,000 active | inhibition, % at 3 µM;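 active = inhibition above the plate cutoff, the mean of all test compounds on that plate plus 3 SD, cut at about 35% in these data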;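 also: higher means more dye released from RNA so lower well fluorescence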
# Scp1 inh: blocks human Scp-1 phosphatase activity; Recombinant Scp1, phosphopeptide, malachite green phosphate absorbance; inhibition, % at 20 µM; 0.88% of 340,000 active; Q9GZU7;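 active = inhibition above about 50% at 20 µM, limit read from the data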
# Target sequence (Q9GZU7 76-261 limits assumed): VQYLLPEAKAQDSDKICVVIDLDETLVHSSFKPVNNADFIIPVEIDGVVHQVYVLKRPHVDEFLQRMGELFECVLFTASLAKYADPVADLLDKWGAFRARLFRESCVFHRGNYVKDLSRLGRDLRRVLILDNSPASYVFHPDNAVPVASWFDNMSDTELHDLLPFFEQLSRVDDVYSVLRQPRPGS
#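 Material: truncated SCP-1 phosphatase (76-261aa) / Buffer or medium: 50 mM Tris acetate pH 5.5, 0.005% Tween-20, 10 mM MgCl2 / Compound dosing: one concentration, 20 µM, with 1.0% DMSO / Incubation: 45 min room-temperature reaction, 5 min colour, 30 min stabiliser / Detection: colorimetric free-phosphate detection, absorbance 630 nm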
# NadD block: NadD (S. aureus) enzyme inhibition; purified NadD enzyme, colorimetric absorbance read-out; AID 602399; 0.78% of 360,000 active; inhibition, % at 20 µM; in the data active = inhibition above about 26%
# LMPTP block: blocks human LMPTP phosphatase. 0.22% of 360,000 active. recombinant LMPTP-A, OMFP fluorogenic substrate, fluorescence intensity. P24666. AID 651560. inhibition, % at 20 µM;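 active = compounds that cut the enzyme signal by at least half of the control window in the single-dose screen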
# Target sequence (P24666 whole entry, looked up): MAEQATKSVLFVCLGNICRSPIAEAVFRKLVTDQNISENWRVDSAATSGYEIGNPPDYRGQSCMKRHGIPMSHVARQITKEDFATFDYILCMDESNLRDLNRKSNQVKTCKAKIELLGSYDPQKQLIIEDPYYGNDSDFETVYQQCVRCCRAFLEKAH
#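 Assay system: LMPTP-A phosphatase enzyme | Input: 0.625 nM enzyme | Also added: Fluorogenic phosphatase substrate OMFP at 400 µM final | Compound dosing: One test concentration per compound, 20 µM, with 3% DMSO overall | Schedule: 50 min enzyme reaction at room temperature, protected from light | Signal: Fluorescence intensity | Benchmarks: no-enzyme and uninhibited controls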
# STEP block: blocks human striatal-enriched tyrosine phosphatase. P54829. recombinant STEP, OMFP fluorogenic substrate, fluorescence. inhibition, % at 20 µM. 0.25% of 360,000 active. AID 588621;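 active = inhibition at 20 µM, scaled per plate between control wells, above about 37%, limit read from the data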
#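 System: STEP phosphatase, cell-free reaction; Buffer or medium: Bis-Tris pH 6.0 buffer with DTT, detergent; Incubation: 20 min at room temperature, dark; Measured by: fluorescence, 480/540 nm.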
# NadD inh conf: NadD (S. aureus) inhibition, single concentration confirmation. shares compounds with NadD block. purified S. aureus NadD, colorimetric enzyme assay. inhibition, % at 20 µM. 13% of 2,000 active. AID 624309; in the data active = inhibition mostly above about 42%, no sharp cut-off; inactive = mostly below about 42%
# Numbers stand for hits; - = inactive; . = no result given.
SMILES,rCAG RNA binder,Scp1 inh,NadD block,LMPTP block,STEP block,NadD inh conf
Cc1ccccc1-c1nnc2n1N=C(c1ccc(O)c(O)c1)CS2,-,.,.,.,.,.
C=CCN1C(=O)c2[nH]nc(-c3ccccc3)c2C1c1ccc(C)cc1 (centres undefined),-,.,.,.,.,.
Cc1ccc(S(=O)(=O)/N=C2/NC(=O)/C(=C/c3cccnc3)S2)cc1,-,-,-,-,-,.
O=S(=O)(Nc1cccc(-c2ccc(N3CCCCCC3)nn2)c1)c1cccc(F)c1,-,-,31,-,-,-
O=C(Nc1ccccc1)c1nc[nH]c1C(=O)NCCCCCCNC(=O)c1[nH]cnc1C(=O)Nc1ccccc1,-,-,32,-,-,-
O=[N+]([O-])c1ccccc1/C=C/C=N/Nc1ccc(S(=O)(=O)Nc2ccc(Cl)cc2)cc1[N+](=O)[O-],-,-,26,-,-,-
Cc1cccc(NC(=O)c2nc[nH]c2C(=O)NCCN(CCNC(=O)c2[nH]cnc2C(=O)Nc2cccc(C)c2)CCNC(=O)c2[nH]cnc2C(=O)Nc2cccc(C)c2)c1,-,-,42,-,-,-
CC(C)NC(=O)N(C)C[C@H]1Oc2ccc(NC(=O)Nc3ccc(C(F)(F)F)cc3)cc2C(=O)N([C@H](C)CO)C[C@@H]1C,-,-,-,-,-,.
COc1ccc(CN2CCC(CNC(=O)Nc3ccccc3)CC2)cc1,-,.,.,.,.,.
Cc1cc(/C=C2\SC(=S)N(Cc3ccco3)C2=O)c(C)n1-c1cccnc1,-,-,-,-,-,.
Oc1ccc(CNc2ccccc2)c2cccnc12,.,-,-,-,-,.
c1ccn2cc(-c3ccc4c(c3)OCO4)cc2c1,-,-,29.0,-,-,-
N#C/C(=C(/O)CSc1n[nH]c(N)n1)c1nc2ccccc2[nH]1,-,-,-,-,-,.
CCN(CC)c1ccc(C(=O)N2CCN(Cc3ccccc3)CC2)cc1,-,-,-,-,-,.
COC(=O)c1cccc(Cn2ccc3ccc(-c4ccc5ccn(C(=O)c6ccccc6)c5c4)cc32)c1,-,.,.,.,.,.
COc1cc2c(cc1OC)C1(Nc3c-2c(Cc2ccccc2)nn3-c2ccccc2)C(=O)Nc2ccccc21 (centres undefined),-,-,44.7,-,-,-
Cc1c(CCC(=O)NCCCCCC(=O)O)c(=O)oc2c(C)c3oc4c(c3cc12)CCCC4,-,-,-,-,-,.
Cc1cccn2c(=O)c3cc(C(N)=S)c(=N)n(CCCN4CCOCC4)c3nc12,-,-,36.0,-,-,-
Cc1ccc(NC(=O)c2ccc(-n3cccn3)c([N+](=O)[O-])c2)cc1,-,-,-,-,-,.
O=C(c1cccc(F)c1)N(Cc1ccccn1)CC1CCCO1 (centres undefined),-,.,.,.,.,.
CCN(CC)C(=O)c1sc2nc(-c3cccs3)cc(-c3ccc(Cl)cc3)c2c1N,-,-,44,-,-,-
CCCCc1nc2ccccc2c(=O)n1NC(=O)c1c(O)c2c(n(CC(C)C)c1=O)CCCC2,-,-,33,-,-,-
C#Cc1ccc([C@H]2C=C(C(=O)NCc3nc4ccccc4[nH]3)O[C@@H](OCc3ccc(CO)cc3)C2)cc1,-,-,33,-,-,46
Cc1ccc(N=c2ssnc2Cl)cc1,-,-,-,-,-,.
CNc1ccc(Br)cc(C(=O)/C=C/c2ccc(Cl)cc2Cl)c1=O,-,-,61.7,-,-,-
CC(=O)Nc1ccc(OC(=O)c2cc3cc(Br)ccc3oc2=O)cc1,-,-,-,-,-,.
Cc1ccc(Cn2c(C(C)Nc3nc(-c4ccc(Cl)c([N+](=O)[O-])c4)cs3)nc3cc(C(F)(F)F)ccc32)cc1 (centres undefined),-,-,37,-,-,-
CC(=O)CC[C@H]1CC[C@]2(CCCN(S(C)(=O)=O)C2)O1,-,.,.,.,.,.
COc1ccc(C)cc1S(=O)(=O)Nc1cccc(-c2ccc(N3CCCCCC3)nn2)c1,-,-,31,-,-,-
Cc1nc(N2CCN(S(=O)(=O)c3ccccc3)CC2)c2cc(-c3ccccc3)sc2n1,-,-,41.4,-,-,-

# Bioassay records from PubChem.
